PubChem BioAssay AID602268 (Broad Institute, 2012)
“And” between values parts separate entries of the source, which are not always exact repeats. Identical values can stand only once. The source made the active and inactive calls.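 Rule for the calls: active = compounds lowering reporter light with a fitted half-maximal dose no more than twice the top dose tested; inconclusive = flat curve at 30 to 70% inhibition, or poor fit; inactive = the rest.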

Assays:
[1] = inhibition of MG132-induced HSE-luciferase signal, dose response, cell-based, NIH3T3, luminescence, dry powder samples (AID 602268); details: NIH3T3-HGL HSE-luciferase, MG132-induced, luminescence 8 h; at 26 µM (top of the series)
Method in brief: (§1)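 Assay system – NIH3T3-HGL cells, HSE-controlled luciferase reporter · Timing – 24 h cell seeding, 30 min compound pretreatment, 8 h MG132 · Medium – Opti-MEM with 2.5% FBS · Technique – Steady-Glo luminescence of luciferase · Reagent – MG132 at 2.5 µM final · Control set – Didemnin B 400 nM as positive control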

[2] = test system: NIH3T3-HGL HSE-luciferase, MG132-induced, luminescence 8 h; test: as above
Method in brief: as §1

Structure (SMILES)	activity change, negative = inhibition [1]	AC50 [2] [nM]
CCc1ccc(NC(=O)C2C3CCC(O3)C2C(=O)O)cc1 (stereo not given)	7.59% (inactive) and -9.7% (inactive)	
O=C1C=C(NCCN2CCOCC2)C(=O)c2cnccc21		2370
Oc1ccc(Br)cc1/C=N/Nc1ccccn1		1720
CC1=NNC(=O)/C1=C\c1cn(-c2ccccc2)nc1-c1ccc(Cl)cc1		1460
O=C(CCl)N1CCCC1c1ccc2c(c1)OCCO2 (stereo not given)		949
